From ChEMBL document CHEMBL5500387, “Design, synthesis of combretastatin A-4 piperazine derivatives as potential antitumor agents by inhibiting tubulin polymerization and inducing autophagy in HCT116 cells” (Eur J Med Chem, 2024)

Legend:
A549 [1] = experiment: Induction of cell cycle arrest in human A549 cells assessed as accumulation of cells at S phase at 0.3 uM measured after 24 hrs by PI/RNase staining based analysis (reference value: 24.95%); type: functional
[2] = Toxicity in female BALB/c nude mouse xenografted with human HCT-116 cells assessed as reduction in body weight at 20 to 40 mg/kg, ip administered every 2 days for 20 days; type: organism-based; conditions: in vivo, 480 h, dose 20-40 mg/kg, time 20 day
Summary of the method: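 Female BALB/c nude mice, 5 weeks old, bearing subcutaneous HCT116 xenografts (started at 100 mm³), randomised into groups of ten. Saline-injected ip controls. Body weight monitored throughout the 20-day intraperitoneal treatment.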

HCT-116 [3] = experiment: Inhibition of cell migration in human HCT-116 cells measured after 24 hrs by crystal violet staining based fluorescent inverted microscopic analysis; type: functional; conditions: dose 0.1-0.3 µM
Summary of the method: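 Uncoated Transwell inserts were seeded with HCT116 cells (1×10^4) in the upper chamber, with complete medium below. Treated 24 h at 37 °C, 5% CO2, with 0.1, 0.2 or 0.3 μM or 0.1% DMSO. Fixed with 4% paraformaldehyde, stained with 0.1% crystal violet, migrated cells imaged and counted. At least three replicates.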

[4] = Cytotoxicity against human NCM460 cells assessed as inhibition of cell proliferation measured after 72 hrs by CCK-8 assay; type: toxicity, cell-based
Summary of the method: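 NCM460 normal colonic epithelial cells seeded at 2×10^3 cells/well and grown overnight in RPMI-1640 with 10% FBS. Compounds added at a range of concentrations, 0.1% DMSO as negative control, 72 h at 37 °C. Read-out by CCK-8 (10%, 2 h) at 450 nm. Survival = (As−Ab)/(Ac−Ab)×100%; IC50 taken as concentration giving 50% inhibition of proliferation.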

HCT-116 [5] = experiment: Induction of cell cycle arrest in human HCT-116 cells assessed as accumulation of cells at G0/G1 phase at 0.1 uM measured after 24 hrs by PI/RNase staining based flow cytometry analysis (reference value: 32.88%); type: functional
A549 [6] = experiment: Induction of apoptosis in human A549 cells assessed as late apoptotic cells at 0.1 uM measured after 24 hrs by Annexin V-APC/PI staining based flow cytometry analysis (reference value: 0.86%); type: functional

COc1ccc(/C=C(/C(=O)N2CCN(c3ccc(C)cc3)CC2)c2cc(OC)c(OC)c(OC)c2)cc1O
Activity (A549 [1]): 7.17%
Activity [2]: Non-Toxic
inhibition (HCT-116 [3]): Dose-Dependent Effect
IC50 at 72 h [4]: 1.09 µM
Activity (HCT-116 [5]): 34.26%
Activity (A549 [6]): 2.78%
